This note sets out measurements from ChEMBL document CHEMBL3739287, “Diversification of edaravone via palladium-catalyzed hydrazine cross-coupling: Applications against protein misfolding and oligomerization of beta-amyloid” (Bioorg Med Chem Lett, 2016).

Each structure is given as a SMILES string. pIC50: −log10 of the molar value.

For experiment [1], the target named is T1, Amyloid-beta precursor protein (Homo sapiens, UniProt P05067). The experiment can be described thus: Inhibition of amyloid beta (1 to 40 residues) (unknown origin) aggregation at 25 uM incubated for 72 hrs by Thioflavin T assay. The gist of the method:
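Kinetic ThT aggregation format: monomeric Aβ40 (20 μM) with ThT (8 μM) and compound at a single 25 μM concentration. Fluorescence was followed over 72 h, and percent inhibition of aggregation was taken at 72 h.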

Experiment [2] concerns the target T1, Amyloid-beta precursor protein. The experiment can be described thus: Inhibition of N-alpha-biotinyl-amyloid beta (1 to 42 residues) (unknown origin) oligomerization incubated for 1 hr by sandwich biotin-avidin assay. In short, it runs like this:
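Sub-nanomolar detection of N-α-biotinyl-Aβ(1–42) oligomers using single-site NeutrAvidin capture with labeled streptavidin detection. The format recognizes multimeric (>20 kDa) oligomers but not monomer. Compounds were tested over 1–50 μM to build dose-response curves, from which IC50 was determined.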

Experiment [3] has the same target. In words: Inhibition of amyloid beta (1 to 40 residues) (unknown origin) aggregation incubated for 72 hrs by Thioflavin T assay. The gist of the method: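 Aβ40 (20 μM) aggregation in a kinetic format with ThT (8 μM), fluorescence read over 72 h. IC50 came from dose-response curves of percent inhibition and was collected only for compounds giving >50% inhibition at 25 μM in this assay and IC50 <50 μM in the bio-Aβ42 oligomer assay.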

T1 sequence (P05067 whole entry, the tested form may be a part): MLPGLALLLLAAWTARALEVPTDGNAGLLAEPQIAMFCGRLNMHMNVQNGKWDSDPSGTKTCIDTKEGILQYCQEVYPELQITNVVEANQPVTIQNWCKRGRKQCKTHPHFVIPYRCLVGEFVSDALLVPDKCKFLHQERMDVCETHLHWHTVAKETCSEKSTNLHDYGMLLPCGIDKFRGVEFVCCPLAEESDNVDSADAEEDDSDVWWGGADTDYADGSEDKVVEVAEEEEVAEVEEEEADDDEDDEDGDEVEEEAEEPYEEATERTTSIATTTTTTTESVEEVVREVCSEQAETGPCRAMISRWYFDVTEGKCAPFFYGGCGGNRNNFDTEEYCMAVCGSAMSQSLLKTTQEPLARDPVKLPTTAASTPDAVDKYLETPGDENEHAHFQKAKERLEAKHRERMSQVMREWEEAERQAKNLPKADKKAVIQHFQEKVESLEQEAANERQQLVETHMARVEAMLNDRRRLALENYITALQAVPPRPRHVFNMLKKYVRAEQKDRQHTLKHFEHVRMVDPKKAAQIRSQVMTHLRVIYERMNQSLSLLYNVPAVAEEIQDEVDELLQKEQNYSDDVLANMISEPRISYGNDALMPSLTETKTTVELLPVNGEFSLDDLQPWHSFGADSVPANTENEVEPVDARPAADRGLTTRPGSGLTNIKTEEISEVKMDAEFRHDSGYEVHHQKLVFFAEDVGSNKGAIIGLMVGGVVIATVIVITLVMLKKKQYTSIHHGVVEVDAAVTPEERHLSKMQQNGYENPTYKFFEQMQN

`COc1cc(F)cc(N2N=C(C)CC2=O)c1` registered an inhibition in experiment [1] of 26.4%. Moreover, the negative logarithm of the IC50 (pIC50) in experiment [2] is less than 4.30.
Taken in the same sequence, the figures for `CC1=NN(c2cccc(C)c2)C(=O)C1` were 30.9% and less than 4.30.
Taken in the same sequence, the figures for `CC1=NN(c2ccc(C)c(F)c2)C(=O)C1` were 49% and less than 4.30.
Taken in the same sequence, the figures for `CC1=NN(c2ccc(C(F)(F)F)cc2)C(=O)C1` were 56.3% and less than 4.30.
In experiment [1], `CC1=NN(c2cc(C)ccc2C)C(=O)C1` returned an inhibition of 7.4%. This compound had a pIC50 in experiment [2] of less than 4.30.
`CC1=NN(c2cc(F)ccc2C)C(=O)C1` registered an inhibition in experiment [1] of 26.2%. In addition, the pIC50 in experiment [2] was less than 4.30.
Consider `CC1=NN(c2cccc(N3CCCC3)c2)C(=O)C1`, for which the inhibition in experiment [1] is 47%. This compound showed a pIC50 in experiment [2] of 4.77.
Take `CC1=NN(c2ccc(-c3cccnc3)cc2)C(=O)C1`: the pIC50 in experiment [3] was 4.84; in experiment [2] it was 5.41. In experiment [1], this compound had an inhibition of 53.2%.
In the case of `CC1=NN(c2cccc(COCc3ccccc3)c2)C(=O)C1`, the values for the pIC50 in experiment [3] and in experiment [2] were 4.57 and 5.54, respectively. Also, the inhibition in experiment [1] was found to be 53.4%.
Take `CC1=NN(c2ccc3ccccc3c2)C(=O)C1`: the inhibition in experiment [1] is 56.2%. Also, the pIC50 in experiment [2] is less than 4.30.
Turning to `CC1=NN(c2ccc(N(c3ccccc3)c3ccccc3)cc2)C(=O)C1`, the pIC50 is less than 4.30 in experiment [3] and 5.40 in experiment [2]. This compound yielded an inhibition in experiment [1] of 50.7%.
For `CC1=NN(c2ccc(-c3ccccc3)cc2)C(=O)C1`, the values for the pIC50 in experiment [3] and in experiment [2] were 5.25 and 4.71, respectively. Also, the inhibition in experiment [1] is 78.7%.
Taken in the same sequence, the figures for `CC1=NN(c2ccc(-n3cccc3)cc2)C(=O)C1` were 4.59, 5.40 and 60.6%.
In turn, `CC1=NN(c2cccnc2)C(=O)C1` registered an inhibition in experiment [1] of 20.2%. Besides, in experiment [2], the pIC50 is less than 4.30.
The compound `COc1cc(N2N=C(C)CC2=O)nc(OC)n1` had an inhibition in experiment [1] of 48.2%. The compound further showed a pIC50 in experiment [2] of less than 4.30.
Taken in the same sequence, the figures for `CCc1ccccc1N1N=C(C)CC1=O` were 26.3% and less than 4.30.
For `CC1=NN(c2ccc(-n3c(-c4ccccc4)cc4ccccc43)cc2)C(=O)C1`, the pIC50 in experiment [3] was 4.71; in experiment [2], 5.46. Besides, the inhibition in experiment [1] is 71.4%.
Consider `CC1=NN(c2ccccc2)C(=O)C1` [EDARAVONE], for which the inhibition in experiment [1] amounted to 17.2%. Further, the negative logarithm of the IC50 (pIC50) in experiment [2] is less than 4.30.
Taken in the same sequence, the figures for `CC1=NN(c2ccccc2C)C(=O)C1` were 22.7% and less than 4.30.
Regarding `CC1=NN(c2ccc(C)cc2)C(=O)C1`, the inhibition in experiment [1] was 16.3%. The compound also had a negative-log IC50 (pIC50) in experiment [2] of less than 4.30.
With `COc1cccc(N2N=C(C)CC2=O)c1`, the negative-log IC50 (pIC50) in experiment [3] and in experiment [2] was less than 4.30 throughout. The inhibition in experiment [1] is 39.7%.
Take `COc1ccc(-c2ccc(N3N=C(C)CC3=O)cc2)cc1`: the pIC50 was 5.47 in experiment [3] and 5.29 in experiment [2]. In experiment [1], this compound displayed an inhibition of 69.6%.

By inhibition is commonly meant the change of the read-out against control, counted positive when it falls. Read a low inhibition as little suppression. The pIC50 is the negative decadic logarithm of the IC50, by convention in mol/L. A high value points to a low IC50.
